# From PubChem
# Fh CTSL1 inh: blocks F. hepatica cathepsin L1 in PFM18AAP counter-screen. recombinant F. hepatica cathepsin L1, Z-Leu-Arg-MCA fluorescence. inhibition, % at 5.96 µM. 300,000 compounds, 0.49% hits;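 active = inhibition above the mean of all tested compounds plus 3 SD, set per screening campaign, cut at about 17% in these data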;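 also: 0% = plate median of test compound wells and 100% = 1 µM Z-Phe-Ala-diazomethylketone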
# p-CIP stab down: lowers stability of the mouse p/CIP coactivator protein. F442A p/CIP-EGFP cells, EGFP fluorescence, 16 h. decrease of EGFP signal, % at 10 µM. 290,000 compounds, 0.01% hits;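 active = EGFP signal decrease of at least 30% at 10 µM or well 3 SD below plate mean, unless failing retest; inactive = the rest, including hits failing retest or dose response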
# Target sequence (Q05BA5 1-1403): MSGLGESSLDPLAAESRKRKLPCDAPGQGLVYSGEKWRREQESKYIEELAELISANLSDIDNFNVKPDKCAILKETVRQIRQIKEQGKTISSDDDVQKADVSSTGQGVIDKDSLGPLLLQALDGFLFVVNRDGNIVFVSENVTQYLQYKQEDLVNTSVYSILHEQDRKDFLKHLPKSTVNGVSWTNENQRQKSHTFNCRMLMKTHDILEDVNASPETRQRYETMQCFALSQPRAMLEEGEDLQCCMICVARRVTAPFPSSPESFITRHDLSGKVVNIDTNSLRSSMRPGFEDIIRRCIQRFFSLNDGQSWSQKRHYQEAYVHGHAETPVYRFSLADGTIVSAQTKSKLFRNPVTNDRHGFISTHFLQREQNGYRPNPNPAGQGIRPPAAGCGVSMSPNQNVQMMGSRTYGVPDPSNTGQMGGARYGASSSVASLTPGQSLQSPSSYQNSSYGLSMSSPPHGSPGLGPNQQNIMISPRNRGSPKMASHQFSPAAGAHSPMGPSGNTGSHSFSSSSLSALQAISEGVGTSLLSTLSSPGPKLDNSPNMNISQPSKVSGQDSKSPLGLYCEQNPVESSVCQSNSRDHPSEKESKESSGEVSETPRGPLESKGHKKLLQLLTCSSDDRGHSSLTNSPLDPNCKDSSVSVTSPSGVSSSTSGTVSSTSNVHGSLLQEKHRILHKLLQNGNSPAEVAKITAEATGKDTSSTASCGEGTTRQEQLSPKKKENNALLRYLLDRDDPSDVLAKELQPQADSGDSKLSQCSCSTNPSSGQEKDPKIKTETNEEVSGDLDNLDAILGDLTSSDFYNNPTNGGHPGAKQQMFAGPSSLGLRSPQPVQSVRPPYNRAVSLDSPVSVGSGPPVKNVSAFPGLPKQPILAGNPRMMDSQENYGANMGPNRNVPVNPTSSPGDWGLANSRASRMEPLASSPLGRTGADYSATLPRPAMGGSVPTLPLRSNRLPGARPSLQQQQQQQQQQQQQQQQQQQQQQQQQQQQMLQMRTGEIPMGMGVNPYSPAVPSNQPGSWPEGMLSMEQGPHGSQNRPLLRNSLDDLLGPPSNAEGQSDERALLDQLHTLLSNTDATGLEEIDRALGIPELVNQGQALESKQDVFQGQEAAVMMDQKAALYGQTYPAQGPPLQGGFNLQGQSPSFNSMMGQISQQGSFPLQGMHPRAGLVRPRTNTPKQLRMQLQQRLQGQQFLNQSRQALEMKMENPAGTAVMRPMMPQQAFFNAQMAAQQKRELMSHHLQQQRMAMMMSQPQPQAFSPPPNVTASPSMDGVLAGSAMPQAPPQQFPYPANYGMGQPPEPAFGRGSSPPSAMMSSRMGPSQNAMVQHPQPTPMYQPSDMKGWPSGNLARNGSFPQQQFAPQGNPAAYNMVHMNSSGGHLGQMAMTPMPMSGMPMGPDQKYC
# Arrestin-AP2 inh: human beta-arrestin and AP2 interaction inhibition; inhibition, % at 10 µM; AID 504490; FITC-arrestin peptide / GST-AP2 beads, flow cytometry; AP2 beta2 appendage carries R879A mutation; 340,000 compounds, 0.31% hits;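 active = inhibition above a set limit, near 3 SD of compounds lacking own fluorescence, cut at about 54% in these data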;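 also: plate controls were DMSO wells for no effect and 5 µM unlabelled arrestin peptide for full effect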
#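 System: GST-tagged AP2 beta2-adaptin appendage (R879A) on 4 µm glutathione beads / Reagent: FITC-arrestin peptide, 50 nM / Detection: HyperCyt-sampled flow cytometry, FL1 channel, ex 488/em 535 nm / Timing: 12 min plus 1 h, RT / Buffer or medium: PBS plus Tween 20 (0.05%) and BSA (0.1%)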
# Hep lipid drop: hepatic lipid droplet formation modulation; AML12 mouse hepatocytes, oleate lipid droplets, BODIPY imaging; inhibition, % at 6.5 µM; 240,000 compounds, 0.4% hits; AID 1656;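 active = lipid droplet intensity inhibited by at least 50%, with more than 500 cells counted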
#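 Assay system: AML12 mouse liver cells | Compound: 6.5 µM single-point dosing | Schedule: Overnight exposure | Technique: Fluorescence imaging, 20x objective, two fields per well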
# Starred values were filed as active, the others as inactive; x = no result shown. Compounds with a hit are over-represented: about 1% of the library has one in this group of screens.
SMILES,Fh CTSL1 inh,p-CIP stab down,Arrestin-AP2 inh,Hep lipid drop
CC(C)Cn1c(N)c(C(=O)COC(=O)c2c(F)cccc2F)c(=O)n(C)c1=O,-3,-22,-22,-3
CC1CCN(C(=O)CSc2nc3c(cnn3-c3ccccc3)c(=O)[nH]2)CC1,7,-1,2,x
Cc1cc(C(=O)O)ccc1-n1c(C)cc(/C=C(/C#N)C(=O)Nc2ccccc2)c1C,0,2,5,-2
Cc1ccc(C2CC(c3cccs3)=NN2C(=O)CCl)cc1 (stereo not drawn),52*,-3,5,8
Cn1c(N)c(C(=O)COC(=O)c2ccc(-c3ccccc3)cc2)c(=O)n(C)c1=O,x,x,13,x
CC(=O)Nc1ccc(NC(=O)CCCSc2nc3ccccc3[nH]2)cc1,-1,-7,2,0
O=C(COC(=O)c1ccc(S(=O)(=O)N2CCOCC2)cc1)NC1CCCCCCC1,1,14,-12,6
COc1ccc(-n2c(=O)c3c4c(sc3n3c(=S)[nH]nc23)CCC4)cc1,17*,-2,-25,0
COc1ccc(CCN2CC(C(=O)NCCc3ccc(C)cc3)CC2=O)cc1OC (stereo not drawn),5,-4,-3,6
S=C(N/N=C/c1ccc(Br)cc1)N1CCCCC1,-1,2,-6,20
COC(=O)CSc1nnc([C@H](CC(C)C)NC(=O)OC(C)(C)C)o1,52*,-4,4,6
Cc1ccccc1C(=O)NNC(=O)CSc1nc2ccccc2c(=O)[nH]1,18*,-3,39,0
CC(C)C[C@H](NC(=O)N1CC(=O)Nc2ccccc21)C(=O)N[C@H](C(=O)O)c1ccccc1,0,5,2,6
COc1cc(C(c2oc(CO)cc(=O)c2O)c2oc(CO)cc(=O)c2O)cc(OC)c1OC,51*,-2,2,1
COc1ccc(CNC(=O)CCCn2ccc3cc(S(=O)(=O)N4CCCC4)ccc32)cc1,0,-4,-10,-1
Nc1ccc(N2CCCCC2)cc1N1CCCCC1,-3,-10,21,x
COc1ccc(C2CC(c3ccccc3)=NN2C(=O)COC(=O)CNC(=O)c2ccccc2)cc1 (stereo not drawn),31*,7,-8,-10
CCn1ncc(C(=O)Nc2ccc([N+](=O)[O-])cc2OC)c1C,0,x,1,x
CC(=O)N(C1=C(N)C(=O)c2ccccc2C1=O)c1ccccc1,30*,0,-22,-3
Cc1ccc(-n2sc3ccccc3c2=O)cc1S(=O)(=O)N1CCCCC1,-2,2,90*,-14
CCOC(=O)Cc1ncccc1C(=O)Nc1ccc(Oc2ccccc2)cc1,2,-2,34,5
O=C(c1cc2cccc([N+](=O)[O-])c2oc1=O)N1CCOCC1,29*,-1,19,13
Cc1cc(Br)ccc1NC(=O)C1CSC2(C)CCC(=O)N12 (stereo not drawn),4,x,-2,x
CCCC1=C(C(=O)OCC)C(c2ccco2)C(C#N)=C(N)O1 (stereo not drawn),2,14,5,2
O=C(N1CCc2[nH]c3ccccc3c2C1)C(F)(F)F,106*,-2,27,16
SMILES,Fh CTSL1 inh,p-CIP stab down,Arrestin-AP2 inh,Hep lipid drop
O=C(NCc1ccc2c(c1)OCO2)c1cc(-c2ccccn2)nc2ccccc12,-1,-15,-11,58*
Nc1scc2c(C(=O)N/N=C/c3ccc(Cl)cc3)nn(-c3ccccc3)c(=O)c12,34*,6,2,x
CC(=O)Nc1ccc(S(=O)(=O)Nc2ccc(Cc3ccncc3)cc2)cc1,1,4,-7,-11
CC(C)OC(=O)CSc1nnc(-c2cnccn2)n1Cc1ccco1,-2,-6,-3,0
Cc1ccc(NC(=S)N/N=C/c2c(C)[nH]c3ccccc23)cc1,10,-26,-7,38
COc1ccc(/C=N/Nc2ccc(C(F)(F)F)cc2[N+](=O)[O-])cc1O,2,-5,-5,14
COc1cc(C(=O)Nc2ccccn2)cc(OC)c1OC,18*,-6,-4,1
CC(=O)Nc1ccc(NC2=C(Cl)C(=O)c3ccccc3C2=O)cc1,x,36,x,-13
O=C(NCc1ccc2c(c1)OCO2)c1ccc(COc2cccc(Cl)c2)o1,22*,-6,-5,9
COc1cc(/C=N/NC(N)=S)ccc1OCC(=O)N1CCOCC1,18*,-14,3,1
CC(C)(C)OC(=O)N1CC=C2C(C#N)=C(N)C(C#N)(C#N)[C@H](c3cccnc3)[C@H]2C1,8,-5,6,-1
CCn1c(C)cc(C(=O)CN2C(=O)c3ccccc3S2(=O)=O)c1C,x,x,-1,x
Cc1cc2c(cc(C(=O)OC(C(=O)NCc3ccco3)C(C)C)n2C)o1 (stereo not drawn),24*,6,12,x
O=C(Nc1nnc(-c2cccs2)s1)C1CC1,2,0,-18,10
Nc1ccc(N2CCCCC2)c2nonc12,79*,4,20,0
O=C(Nc1ccc(-c2nc3ncccc3o2)cc1)c1ccc(Br)o1,10,9,3,56*
O=C(CSCc1cccc(Br)c1)N=Nc1c(O)[nH]c2ccccc12,-5,4,22,x
Cc1cc(C(=O)OCC(=O)Nc2nc(-c3ccccc3)cs2)c(C)o1,5,-15,-3,x
Cc1cc(C(=O)O)ccc1-n1c(C)cc(C=C2C(=O)c3ccccc3C2=O)c1C,19*,8,-14,-45
Cc1n[nH]c(=O)c2c(NC(=O)CSc3ccccc3Cl)oc(C)c12,-5,x,34,x
O=C1C(Cl)=C(N2CCCCC2)C(=O)N1c1ccccc1,54*,-12,0,x
CCOC(=O)C1(Cc2ccccc2)CCN(Cc2cccc(OC)c2O)CC1,18*,2,-13,2
O=C(CN(c1cccc([N+](=O)[O-])c1)S(=O)(=O)c1ccccc1)N(Cc1ccccc1)Cc1ccccc1,18*,7,6,4
COc1cc(OC)c(/C=C2\C(=O)Nc3ccccc32)c(OC)c1,38*,x,x,x
CCCN(Cc1cc2cc(C)ccc2[nH]c1=O)C(=O)c1cccc([N+](=O)[O-])c1,19*,2,25,-3
SMILES,Fh CTSL1 inh,p-CIP stab down,Arrestin-AP2 inh,Hep lipid drop
CCOC(=O)c1ccc(NC(=O)Cn2nnc(-c3ccccc3)n2)cc1,-2,7,4,x
Cc1ccc(NC=C(S(=O)(=O)c2ccccc2)S(=O)(=O)c2ccccc2)c(C)c1,3,1,11,x
COc1cc(C(=O)Nc2nc3ccc(S(C)(=O)=O)cc3s2)cc(OC)c1C,-1,-8,-1,2
OCCNCc1cc(Br)ccc1OCc1ccc(F)cc1,1,-3,12,-15
COc1cccc(NC(=S)NN=C2CCC(C(C)(C)C)CC2)c1 (stereo not drawn),20*,5,14,-2
COc1ccccc1OCC(=O)N/N=C/c1cccc2cccnc12,0,1,41,-2
COc1ccc(/C=C/c2c([N+](=O)[O-])c(=O)n(C)c(=O)n2C)c(OC)c1OC,1,1,16,3
Cn1nc(-c2ccccn2)nc2c(=O)n(C)c(=O)nc1-2,114*,31,5,-4
Cc1ccc(NC2=C/C(=N/S(=O)(=O)c3cccs3)c3ccccc3C2=O)cc1,60*,-7,5,23
